# PMI act hi M6P – increases human PMI activity with near-saturating mannose 6-phosphate | P34949 | coupled PMI enzyme assay, resazurin fluorescence, 20 min; stronger effect = higher value; 1 = untreated enzyme, 0 = substrate-free blank | activation factor at 20 µM | 190,000 compounds, 0.34% hits | AID 1216;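 active = activation factor of 2 or more at 20 µM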
# Target sequence (P34949 whole entry, looked up): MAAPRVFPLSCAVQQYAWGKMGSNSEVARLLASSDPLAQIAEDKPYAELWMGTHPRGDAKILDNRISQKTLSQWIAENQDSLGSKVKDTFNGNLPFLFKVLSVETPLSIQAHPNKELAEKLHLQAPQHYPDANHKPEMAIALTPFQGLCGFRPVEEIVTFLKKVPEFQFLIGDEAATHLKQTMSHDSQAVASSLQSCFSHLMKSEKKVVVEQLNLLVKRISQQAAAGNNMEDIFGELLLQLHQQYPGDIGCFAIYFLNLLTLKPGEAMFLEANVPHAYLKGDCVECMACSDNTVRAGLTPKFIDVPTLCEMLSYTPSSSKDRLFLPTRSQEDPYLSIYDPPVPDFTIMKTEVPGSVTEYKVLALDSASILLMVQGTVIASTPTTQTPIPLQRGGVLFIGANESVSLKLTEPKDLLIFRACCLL
#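 Test system – human PMI in coupled enzyme assay · Timing – 20 min incubation at room temperature · Detection – Diaphorase-driven resazurin-to-resorufin fluorescence, excitation 544, emission 590 nm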
# TNAP inh hi DEA – blocks human TNAP under high phosphate acceptor concentration; P05186; purified TNAP, CDP-star luminescence, 1 M DEA; inhibition, % at 20 µM; 200,000 compounds, 0.03% hits; AID 1135;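 active = over 50% inhibition of tissue-nonspecific alkaline phosphatase at 20 µM in the single-dose screen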;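 also: plate controls were DMSO wells for no effect and EDTA-quenched wells as full inhibition for full effect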
# TNAP act hiacc – TNAP (human) activation, high acceptor. P05186. purified TNAP, CDP-star luminescence, 1 M DEA, 30 min; stronger effect = higher value; 0 = EDTA background, 1 = DMSO-only activity. activation factor at 20 µM. 200,000 tested, under 10 active;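 active = activation factor at least 2 at 20 µM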
#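 Control set: EDTA negative control, DMSO positive control / Assay system: human TNAP / Quantity: TNAP 1/800 final / Evaluation: TNAP activation factor scaled between EDTA and DMSO control wells / Measured by: luminescent substrate turnover signal / Compound dosing: one dose, 20 µM / Times: 30 min enzyme reaction at room temperature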
# TNAP inh noacc – inhibitors of human TNAP without phosphate acceptor | P05186 | purified TNAP, CDP-star luminescence, 30 min | inhibition, % at 20 µM | 200,000 compounds, 0.26% hits;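 active = tissue-nonspecific alkaline phosphatase inhibition above about 50% at 20 µM in the single-dose screen, limit read from the data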;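 also: 0% = DMSO negative control and 100% = EDTA positive control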
# PMI activator – phosphomannose isomerase (human) activation; P34949; purified human PMI, coupled resazurin fluorescence, 20 min; stronger effect = higher value; 1 = vehicle control, 0 substrate-free wells; activation factor at 20 µM; 190,000 compounds, 0.005% hits;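 active = activation factor of 2 or more at 20 µM, relative to plate controls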
# Active calls of the source: *; . = not tested or not shown. This is a sample that favours compounds with a hit; in the whole collection about 0.62% have one here.
SMILES,PMI act hi M6P,TNAP inh hi DEA,TNAP act hiacc,TNAP inh noacc,PMI activator
COc1cc(/C=C2/C(=O)c3cccc([N+](=O)[O-])c3C2=O)c(Br)cc1O,0.6,35.1,0.6,66.2*,0.9
Cc1n[nH]c(C)c1S(=O)(=O)NCCc1ccc(Cl)cc1,1,-3.2,1,60.7*,1
Cc1cccc(NC(=O)NNC(=O)c2sccc2-n2cccc2)c1,1,-1.7,1,-26.3,1.1
CCOc1ccc2c(c1)-c1c(ssc1=S)C(C)(C)N2C(=O)c1ccco1,0.9,10.0,0.9,10.6,0.9
O=C(Nc1cc(C(F)(F)F)ccc1N1CCCCC1)c1ccc(Br)o1,1.1,-7.8,1.1,-13.3,1
CN=c1scc(-c2ccco2)n1/N=C/c1ccc(O)c(O)c1,0.9,11.3,0.9,67.4*,0.5
N#CCCn1cc(/C=N/NC(N)=S)c(-c2ccccc2)n1,1.1,0.1,1,56.1*,1.1
COc1ccc(CCc2nnc(CCC(=O)NCCc3ncccc3C)o2)cc1,.,-3.2,1,-8.9,.
CCCn1c(C(C)NC(=O)c2ccccc2)nc2ccccc21 (configuration not stated),1.1,-3.0,1,-10.8,1.1
Cc1ccc(/C=C/C(=O)O)cc1S(=O)(=O)NCc1ccco1,1,-1.6,1,-5.2,1
CCC(C)(C)C1CCC(=NNc2nc3ccccc3[nH]2)CC1 (configuration not stated),2*,0.8,1,32.2,1.7
Cn1ncc2c1ncn1nc(CCc3ccccc3)nc21,0.9,3.1,1,59.4*,0.9
CCOC(=O)c1c(/N=C/N(C)C)sc(C)c1C,1.1,-1.8,1,-11.9,1
Nc1c(Cl)ncnc1N/N=C/c1ccccn1,1.2,20.8,0.8,-91.2,1.2
Cc1c(NC(=S)N/N=C/C=C/c2ccc([N+](=O)[O-])cc2)c(=O)n(-c2ccccc2)n1C,2.1*,22.1,0.8,26.1,1.5
COc1ccc(CN2CCN(CCCCOc3ccc(Cl)cc3)CC2)c(OC)c1OC,0.9,-3.9,1,-8.3,1
CCSc1nnc(NC(=O)C(NC(=O)c2ccc(Cl)cc2)C(C)C)s1 (configuration not stated),1,1.6,1,-1.0,1
Cc1cc(O)c(/C=N/Nc2ccc(Cl)cc2)c(=O)o1,2.1*,1.9,1,-6.4,1.3
COc1cccc(CNC(=S)Nc2cc(OC)ccc2OC)c1,1,-3.0,1,-12.0,1
CCn1cc(CCC(=O)O)c(C)n1,2.3*,-4.7,1,-5.7,1.9
Clc1ccc(/C(Cc2nc3ccccc3[nH]2)=N\Nc2ccccc2)cc1,3*,-1.5,1,-5.3,1.8
Brc1ccc(/C=N/Nc2ccc3ccccc3n2)cc1,1.1,-2.6,1,-12.0,1
CCOC(=O)C(=O)Nc1ccccc1C(=O)OC,1,-3.8,1,-1.4,0.9
CC(C)c1ccc(S(=O)(=O)N2CCCCC2)cc1,0.9,-1.9,1,-1.3,0.9
CCOC(=O)C(=O)NNc1cccc(C)c1C,2.2*,0.9,1,-4.1,1.6
SMILES,PMI act hi M6P,TNAP inh hi DEA,TNAP act hiacc,TNAP inh noacc,PMI activator
CCCN1CCc2c(sc(NC(=S)NC(=O)c3ccccc3)c2C#N)C1,2*,13.3,0.9,13.2,1.6
Cc1ccc(-c2nn(CCC(=O)O)cc2CCC(=O)O)cc1,1.1,-7.4,1.1,-17.8,1
O=C(NCCCN1CCOCC1)c1ccc(Sc2cccc(Cl)c2)c([N+](=O)[O-])c1,1.2,-4.0,1,-11.4,1.2
CC1(C)CC(=O)C=C(NCc2ccccc2)C1,1,-1.4,1,-9.4,1
O=c1cc(CN2CCCc3ccccc32)nc2sccn12,2.1*,-0.4,1,-11.4,1.8
O=c1c(N2CCCCC2)coc2ccccc12,2*,-1.4,1,-9.5,1.5
Cc1cc(C2=NNC(=Nc3ccccc3)SC2)c(C)n1C,2*,3.0,1,-10.1,1.8
O=C(Nc1cccc(C(F)(F)F)c1)n1cc(-c2ccccn2)c(N2CCOCC2)n1,1,-4.9,1,-10.4,1.1
CC1(CC(=O)Nc2ccccc2)NC(=S)N(c2ccccc2)N1 (configuration not stated),1.1,-4.5,1,-13.3,1.3
CSc1nc(-c2ccc(Cl)cc2)nn1S(=O)(=O)c1ccccc1,1.1,-3.2,1,10.6,1.1
O=C(Nc1ccc(Cl)cc1)[C@@H]1[C@@H]2C(=O)N(c3ccc(Cl)cc3)C(=O)[C@@H]2[C@H]2C=CC=NN21,1.9,-2.1,1,-4.3,1.6
COc1cc2c(cc1OC)CN(Cc1cc(=O)oc3c(C)c(C)ccc13)CC2,1.8,0.6,1,-17.8,1.5
Cc1cc(O)c(/C=N/Nc2ccccc2Cl)c(=O)o1,2.2*,-3.1,1,-12.3,1.4
Oc1cc2c(cc1O)C1c3ccc(O)c(O)c3OCC1(O)C2 (configuration not stated),0.6,33.8,0.7,86.7*,0.4
CCOC(=O)CC(=O)N/N=C/c1c(N)n(C)c(=O)n(C)c1=O,1.1,-7.1,1.1,-7.5,1.1
CC1CCC/C(=N\NC(=O)Nc2ccccc2)C1 (configuration not stated),0.9,-3.3,1,-20.1,0.9
Cc1cc(=O)n(CCCO)c(O)c1C#N,0.6,-3.8,1,-6.7,0.9
COc1cccc(NC(=S)NN=C2CCC(C(C)(C)C)CC2)c1 (configuration not stated),2.1*,-3.6,1,-1.8,1.5
CCOc1cc(C(c2c(C)[nH][nH]c2=O)c2c(C)[nH][nH]c2=O)ccc1OS(=O)(=O)c1ccccc1,0.9,61.6*,0.4,23.8,0.9
CCOC(=O)N1CCC2(CC1)C(C#N)=C(N)Oc1c2c(C)nn1-c1cccc(Cl)c1,2*,-4.2,1,-6.2,1.5
N#CC1=C(c2ccc(-c3ccccc3)cc2)COC1=O,2.4*,-0.8,1,-20.7,1.7
CC1(c2ccc(O)cc2)NC(=O)N(c2ccccc2)N1 (configuration not stated),1,-5.1,1.1,-10.8,1.1
O=C(O)c1ccccc1CSc1ccccn1,1.1,-3.7,1,-16.5,1.1
CCOC(=O)/C(=N\Nc1ccc(Br)cc1)N1CCN(c2ccccc2OC)CC1,2.4*,-2.4,1,-3.8,1.8
CCC(CC)C(=O)N1CCN(c2ccccc2)CC1,2.8*,-8.4,1.1,-11.6,1.8
CC(=O)C1=C(c2cccc([N+](=O)[O-])c2)N(C(C)=O)n2c(C)nnc2S1,1.1,0.9,1,62.9*,1.1
COc1cc(/C=C2\SC(c3ccc(C)cc3)=NC2=O)ccc1O,0.9,40.3,0.6,36.1,0.9
CC(=O)/C(=N\Nc1ccc(C)cc1)N1CCOCC1,2.6*,1.8,1,-5.2,1.5

# Bioassay records deposited in PubChem BioAssay by Sanford-Burnham Center for Chemical Genomics.
